Experimental data as given in ChEMBL document CHEMBL2169835, “Flavonoid dimers as novel, potent antileishmanial agents” (J Med Chem, 2012).

Legend:
Leishmania donovani [1] = experiment: Antimicrobial activity against pentamidine-resistant Leishmania donovani AG83PentR50 promastigote assessed as inhibition of parasite growth after 72 hrs by MTS assay; format: functional, organism-based; settings: AG83PentR50, 72 h
Method in brief: (§1)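 Promastigotes were grown in Schneider's medium pH 6.9 with 10% heat-inactivated FBS at 27 °C, seeded at 1 × 10^5 per well, and exposed to serial concentrations for 72 h at 27 °C. Compounds were in DMSO (≤1% final) or water. MTS:PMS (20:1) was added for 4 h, then OD490 was read. Survival was % of untreated control; IC50 = concentration halving OD; N = 1−4.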

RAW264.7 = experiment: Cytotoxicity against mouse RAW264.7 cells after 72 hrs by MTS assay; format: cell-based; settings: RAW264.7, 72 h
Method in brief: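 RAW 264.7 murine macrophage line was plated at 1 × 10^4 cells per well in supplemented DMEM. Cells received a graded compound series for 72 h at 37 °C, 5% CO2, with a maximum of 1% DMSO. Viability was measured by MTS with PMS coupling at OD 490 nm, as percent of untreated control. The IC50 was the concentration reducing OD by half, given as mean ± SEM, N = 1–4.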

Leishmania donovani [2] = experiment: Antimicrobial activity against SSG-resistant Leishmania donovani 39 promastigote assessed as inhibition of parasite growth after 72 hrs by MTS assay; format: functional, organism-based; settings: Leishmania donovani, 39, 72 h; method in brief: as §1
Leishmania donovani [3] = experiment: Antimicrobial activity against wild-type Leishmania donovani AG83 promastigote assessed as inhibition of parasite growth after 72 hrs by MTS assay; format: functional, organism-based; settings: AG83, 72 h
Method in brief: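 Promastigotes were grown in Schneider's medium pH 6.9 with 10% heat-inactivated FBS at 27 °C, seeded at 1 × 10^5 per well, and exposed to serial concentrations for 72 h at 27 °C. Compounds were in DMSO (≤1% final) or water. MTS:PMS (20:1) was added for 4 h, then OD490 was read.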

O=c1cc(-c2ccc(OCCOCCOCCOCCOCCOc3ccc(-c4cc(=O)c5c(O)cc(O)cc5o4)cc3)cc2)oc2cc(O)cc(O)c12
IC50 (Leishmania donovani [1]): 2.6 µM
IC50 (RAW264.7): > 200 µM
IC50 (Leishmania donovani [2]): 1.8 µM
IC50 (Leishmania donovani [3]): 2.3 µM

O=c1cc(-c2ccc(OCCOCCOCCOCCOc3ccc(-c4cc(=O)c5c(O)cccc5o4)cc3)cc2)oc2cccc(O)c12
IC50 (Leishmania donovani [2]): > 24 µM
IC50 (Leishmania donovani [3]): > 24 µM

Cc1ccc2c(=O)cc(-c3ccc(OCCOCCOCCOCCOc4ccc(-c5cc(=O)c6ccc(C)cc6o5)cc4)cc3)oc2c1
IC50 (Leishmania donovani [1]): > 24 µM
IC50 (RAW264.7): 88.6 µM
IC50 (Leishmania donovani [2]): > 24 µM
IC50 (Leishmania donovani [3]): > 24 µM

O=c1cc(-c2ccc(OCCOCCOCCOCCOCCOCCOCCOCCOCCOCCOCCOCCOCCOc3ccc(-c4cc(=O)c5ccccc5o4)cc3)cc2)oc2ccccc12
IC50 (Leishmania donovani [1]): 7.9 µM
IC50 (RAW264.7): 8.4 µM
IC50 (Leishmania donovani [2]): 8.2 µM
IC50 (Leishmania donovani [3]): 9.2 µM

O=c1cc(-c2ccc(OCCOCCN(CCCc3ccccc3)CCOCCOc3ccc(-c4cc(=O)c5ccccc5o4)cc3)cc2)oc2ccccc12
IC50 (RAW264.7): 85 µM
IC50 (Leishmania donovani [2]): 18.4 µM
IC50 (Leishmania donovani [3]): 8.9 µM

CS(=O)(=O)N(CCOCCOc1ccc(-c2cc(=O)c3ccccc3o2)cc1)CCOCCOc1ccc(-c2cc(=O)c3ccccc3o2)cc1
IC50 (RAW264.7): 96 µM
IC50 (Leishmania donovani [2]): 0.9 µM
IC50 (Leishmania donovani [3]): 0.75 µM

COC(=O)c1ccc(CN(CCOCCOc2ccc(-c3cc(=O)c4ccccc4o3)cc2)CCOCCOc2ccc(-c3cc(=O)c4ccccc4o3)cc2)cc1
IC50 (RAW264.7): 45.7 µM
IC50 (Leishmania donovani [2]): > 100 µM
IC50 (Leishmania donovani [3]): > 100 µM

CCOC(=O)CCN(CCOCCOc1ccc(-c2cc(=O)c3ccccc3o2)cc1)CCOCCOc1ccc(-c2cc(=O)c3ccccc3o2)cc1
IC50 (RAW264.7): 16 µM
IC50 (Leishmania donovani [2]): 6.6 µM
IC50 (Leishmania donovani [3]): 3.8 µM

O=c1cc(-c2ccc(OCCOCCN(CCOCCOc3ccc(-c4cc(=O)c5ccccc5o4)cc3)Cc3ccc(F)cc3)cc2)oc2ccccc12
IC50 (Leishmania donovani [3]): > 100 µM

Cc1ccc(S(=O)(=O)N(CCOCCOc2ccc(-c3cc(=O)c4ccccc4o3)cc2)CCOCCOc2ccc(-c3cc(=O)c4ccccc4o3)cc2)cc1
IC50 (RAW264.7): > 100 µM
IC50 (Leishmania donovani [2]): > 100 µM
IC50 (Leishmania donovani [3]): 100 µM

O=c1cc(-c2ccc(OCCOCCN(CCOCCOc3ccc(-c4cc(=O)c5ccccc5o4)cc3)Cc3ccc([N+](=O)[O-])cc3)cc2)oc2ccccc12
IC50 (RAW264.7): 70.3 µM
IC50 (Leishmania donovani [2]): > 100 µM
IC50 (Leishmania donovani [3]): > 100 µM

O=c1cc(-c2ccc(OCCOCCOCCOCCOCCOCCOc3ccc(-c4cc(=O)c5c(O)cc(O)cc5o4)cc3)cc2)oc2cc(O)cc(O)c12
IC50 (Leishmania donovani [1]): 11.8 µM
IC50 (Leishmania donovani [2]): 1.4 µM
IC50 (Leishmania donovani [3]): > 24 µM

O=c1cc(-c2ccc(OCCOCCN(CCOCCOc3ccc(-c4cc(=O)c5ccccc5o4)cc3)Cc3ccnc4ccccc34)cc2)oc2ccccc12
IC50 (Leishmania donovani [3]): 20.4 µM

O=c1c(O)c(-c2ccc(OCCOCCOCCOCCOc3ccc(-c4oc5ccccc5c(=O)c4O)cc3)cc2)oc2ccccc12
IC50 (Leishmania donovani [2]): > 24 µM
IC50 (Leishmania donovani [3]): > 24 µM

O=c1cc(-c2ccc(OCCOCCN(CCOCCOc3ccc(-c4cc(=O)c5ccccc5o4)cc3)Cc3cccc(F)c3)cc2)oc2ccccc12
IC50 (Leishmania donovani [3]): > 100 µM

O=c1cc(-c2ccc(OCCOCCN(CCOCCOc3ccc(-c4cc(=O)c5ccccc5o4)cc3)Cc3ccc(C(F)(F)F)cc3)cc2)oc2ccccc12
IC50 (Leishmania donovani [3]): 14.1 µM

O=c1cc(-c2ccc(OCCOCCN(CCOCCOc3ccc(-c4cc(=O)c5ccccc5o4)cc3)Cc3cc(F)c(F)c(F)c3)cc2)oc2ccccc12
IC50 (Leishmania donovani [3]): 33.3 µM

O=c1cc(-c2ccc(OCCOCCN(CCOCCOc3ccc(-c4cc(=O)c5ccccc5o4)cc3)Cc3ccccc3F)cc2)oc2ccccc12
IC50 (Leishmania donovani [3]): > 100 µM

O=c1cc(-c2ccc(OCCOCCN(CCOCCOc3ccc(-c4cc(=O)c5ccccc5o4)cc3)Cc3ccccc3)cc2)oc2ccccc12
IC50 (RAW264.7): > 79 µM
IC50 (Leishmania donovani [2]): 12.3 µM
IC50 (Leishmania donovani [3]): 8.4 µM

CCN(CCOCCOc1ccc(-c2cc(=O)c3ccccc3o2)cc1)CCOCCOc1ccc(-c2cc(=O)c3ccccc3o2)cc1
IC50 (RAW264.7): 8.3 µM
IC50 (Leishmania donovani [2]): 5.5 µM
IC50 (Leishmania donovani [3]): 3.2 µM

O=c1cc(-c2ccc(OCCOCCN(CCO)CCOCCOc3ccc(-c4cc(=O)c5ccccc5o4)cc3)cc2)oc2ccccc12
IC50 (RAW264.7): 6.4 µM
IC50 (Leishmania donovani [2]): 7.2 µM
IC50 (Leishmania donovani [3]): 3.2 µM
